Results as given in ChEMBL document CHEMBL4699522, “Androsamide, a Cyclic Tetrapeptide from a Marine Nocardiopsis sp., Suppresses Motility of Colorectal Cancer Cells” (J Nat Prod, 2020).
Calls of active or inactive are those of the source. Non-standard residues stand in square brackets, D forms with d. Residues, ends and D or L forms follow the SMILES beside them. NMeTrp(4-OMe) = CN[C@@H](Cc1c[nH]c2cccc(OC)c12)C(=O)O; NMeM = CN[C@@H](CCSC)C(=O)O

Legend:
Caco-2 [1] = experiment: Inhibition of epithelial-mesenchymal transition in human Caco-2 cells assessed as increase in E-cadherin protein expression at 0.65 to 1.3 uM after 24 hrs by Western blot analysis; type: functional, cell-based; settings: dose microM 0.65-1.3, time 24.0 hrs
Summary of the method: (§1)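 2 × 10^5 Caco2 cells per well treated 24 h at nontoxic concentrations. Lysates separated by SDS-PAGE and probed with primary antibodies, then HRP-conjugated secondaries. Luminescence band densities normalized to α-tubulin and compared with DMSO-treated cells. Means ± SEM, n = 3.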

Caco-2 [2] = experiment: Inhibition of cell migration in human Caco-2 cells after 6 hrs by K1-Fluo RT fluorescence confocal microscope based transwell assay; type: functional; settings: dose microM 0.15-1.3, time 6.0 hrs
Summary of the method: (§2)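 Migration through uncoated Boyden chambers. (2.0-2.5) × 10^5 Caco2 cells seeded in medium with 0.2% BSA. The lower chamber holds 0.2% BSA medium plus 10 μg/mL fibronectin as chemoattractant. Treated at 0.15, 0.65 or 1.3 μM for 6 h at 37 °C. Migrated cells fixed, Diff-Quick stained and counted in five random fields by confocal microscopy. Expressed relative to DMSO control; triplicate.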

Caco-2 [3] = experiment: Inhibition of epithelial-mesenchymal transition in human Caco-2 cells assessed as decrease in N-cadherin mRNA expression after 24 hrs by qRT-PCR analysis; type: functional, cell-based; settings: dose microM 0.65-1.3, time 24.0 hrs
Summary of the method: (§3)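 Caco2 treated 24 h at 0.65 or 1.3 μM. Total RNA isolated, and 1 μg reverse-transcribed. Quantified by SYBR green real-time PCR. Fold change derived from cycle-threshold values, normalized to GAPDH, and compared with DMSO-treated cells. Means ± SEM, n = 3.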

Caco-2 [4] = experiment: Inhibition of epithelial-mesenchymal transition in human Caco-2 cells assessed as increase in E-cadherin mRNA expression after 24 hrs by qRT-PCR analysis; type: functional, cell-based; settings: dose microM 0.65-1.3, time 24.0 hrs; summary of the method: as §3
Caco-2 [5] = experiment: Inhibition of epithelial-mesenchymal transition in human Caco-2 cells assessed as decrease in vimentin mRNA expression after 24 hrs by qRT-PCR analysis; type: functional, cell-based; settings: dose microM 0.65-1.3, time 24.0 hrs; summary of the method: as §3
Caco-2 [6] = experiment: Inhibition of epithelial-mesenchymal transition in human Caco-2 cells assessed as decrease in Twist mRNA expression at 0.65 to 1.3 uM after 24 hrs by qRT-PCR analysis; type: functional, cell-based; settings: dose microM 0.65-1.3, time 24.0 hrs; summary of the method: as §3
Caco-2 [7] = experiment: Inhibition of epithelial-mesenchymal transition in human Caco-2 cells assessed as decrease in ZEB1 mRNA expression at 0.65 to 1.3 uM after 24 hrs by qRT-PCR analysis; type: functional, cell-based; settings: dose microM 0.65-1.3, time 24.0 hrs; summary of the method: as §3
Caco-2 [8] = experiment: Inhibition of epithelial-mesenchymal transition in human Caco-2 cells assessed as decrease in ZEB2 mRNA expression at 0.65 to 1.3 uM after 24 hrs by qRT-PCR analysis; type: functional, cell-based; settings: dose microM 0.65-1.3, time 24.0 hrs; summary of the method: as §3
Caco-2 [9] = experiment: Inhibition of epithelial-mesenchymal transition in human Caco-2 cells assessed as decrease in Snail protein expression at 0.65 to 1.3 uM after 24 hrs by Western blot analysis; type: functional, cell-based; settings: dose microM 0.65-1.3, time 24.0 hrs; summary of the method: as §1
Caco-2 [10] = experiment: Induction of apoptosis in human Caco-2 cells at 13 to 16 uM after 6 hrs by annexin V-FITC/propidium iodide staining based flow cytometric analysis; type: functional, cell-based; settings: dose microM 13-16, time 6.0 hrs
AGS = experiment: Cytotoxicity against human AGS cells assessed as reduction in cell viability after 48 hrs by MTT assay; type: functional, cell-based
Summary of the method: (§4)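 MTT read-out. Cells seeded at (2-3) × 10^3/well, incubated 12 h, then exposed to 3.125–100 μM for 48 h, with MTT added for the final 4 h. Absorbance read at 540 nm. Viability is normalized to DMSO-treated cells. IC50 computed by statistical software. Means ± SEM, n = 3. AGS cells were grown in RPMI, Caco2 and HCT116 in DMEM, all with 10% FBS, at 37 °C and 5% CO2.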

Caco-2 [11] = experiment: Inhibition of cell migration in human Caco-2 cells after 24 hrs by fluorescence microscope based Boyden-Chamber cell migration assay; type: functional; settings: dose microM 0.15-1.3, time 24.0 hrs
Summary of the method: (§5)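 Boyden chambers coated with 1% gelatin. Caco2 seeded at 2.5 × 10^6 cells/mL in 0.2% BSA medium; the lower chamber has 0.2% BSA medium with 10 μg/mL fibronectin. Exposed to 0.15, 0.65 or 1.3 μM for 24 h at 37 °C. Invaded cells fixed, Diff-Quick stained and counted in five random fields by fluorescence microscopy. Expressed relative to DMSO control; three replicates.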

HCT-116 [12] = experiment: Cytotoxicity against human HCT-116 cells assessed as reduction in cell viability after 48 hrs by MTT assay; type: functional, cell-based; summary of the method: as §4
Caco-2 [13] = experiment: Inhibition of epithelial-mesenchymal transition in human Caco-2 cells assessed as decrease in Snail mRNA expression at 0.65 to 1.3 uM after 24 hrs by qRT-PCR analysis; type: functional, cell-based; settings: dose microM 0.65-1.3, time 24.0 hrs; summary of the method: as §3
Caco-2 [14] = experiment: Inhibition of cell migration in human Caco-2 cells at 1.3 uM after 24 hrs by fluorescence microscope based Boyden-Chamber cell migration assay relative to control; type: functional; summary of the method: as §5
Caco-2 [15] = experiment: Inhibition of epithelial-mesenchymal transition in human Caco-2 cells assessed as decrease in Twist protein expression at 0.65 to 1.3 uM after 24 hrs by Western blot analysis; type: functional, cell-based; settings: dose microM 0.65-1.3, time 24.0 hrs; summary of the method: as §1
Caco-2 [16] = experiment: Inhibition of epithelial-mesenchymal transition in human Caco-2 cells assessed as decrease in N-cadherin protein expression at 0.65 to 1.3 uM after 24 hrs by Western blot analysis; type: functional, cell-based; settings: dose microM 0.65-1.3, time 24.0 hrs; summary of the method: as §1
Caco-2 [17] = experiment: Inhibition of cell motility in human Caco-2 cells assessed as reduction in RAC2 mRNA expression at 0.65 to 1.3 uM by RT2 Profiler PCR Array; type: functional, cell-based; settings: dose microM 0.65-1.3
HCT-116 [18] = experiment: Induction of apoptosis in human HCT-116 cells at 21 to 26 uM after 6 hrs by annexin V-FITC/propidium iodide staining based flow cytometric analysis; type: functional, cell-based; settings: dose microM 21-26, time 6.0 hrs
Caco-2 [19] = experiment: Inhibition of cell migration in human Caco-2 cells at 1.3 uM after 6 hrs by K1-Fluo RT fluorescence confocal microscope based transwell assay relative to control; type: functional; summary of the method: as §2
Caco-2 [20] = experiment: Inhibition of epithelial-mesenchymal transition in human Caco-2 cells assessed as decrease in Slug mRNA expression at 0.65 to 1.3 uM after 24 hrs by qRT-PCR analysis; type: functional, cell-based; settings: dose microM 0.65-1.3, time 24.0 hrs; summary of the method: as §3
Caco-2 [21] = experiment: Cytotoxicity against human Caco-2 cells assessed as reduction in cell viability after 48 hrs by MTT assay; type: functional, cell-based; summary of the method: as §4
Caco-2 [22] = experiment: Inhibition of cell motility in human Caco-2 cells assessed as reduction in CAPN1 mRNA expression at 0.65 to 1.3 uM by RT2 Profiler PCR Array; type: functional, cell-based; settings: dose microM 0.65-1.3

Compound: CC[C@H](C)[C@@H]1NC(=O)[C@H]([C@@H](C)O)NC(=O)[C@H](Cc2c[nH]c3cccc(OC)c23)N(C)C(=O)[C@H](CCSC)N(C)C1=O (cyclo(I[NMeM][NMeTrp(4-OMe)]T))
- inhibition (Caco-2 [1]): Active
- inhibition (Caco-2 [2]): Dose-dependent effect
- inhibition (Caco-2 [3]): Dose-dependent effect
- inhibition (Caco-2 [4]): Dose-dependent effect
- inhibition (Caco-2 [5]): Dose-dependent effect
- inhibition (Caco-2 [6]): Active
- inhibition (Caco-2 [7]): Active
- inhibition (Caco-2 [8]): Active
- inhibition (Caco-2 [9]): Active
- Activity (Caco-2 [10]): Active
- Activity (AGS): Dose-dependent effect
- IC50 (AGS): 18 µM
- inhibition (Caco-2 [11]): Dose-dependent effect
- Activity (HCT-116 [12]): Dose-dependent effect
- IC50 (HCT-116 [12]; HCT-116, 48 h): 21 µM
- inhibition (Caco-2 [13]): Active
- inhibition at 1.3 µM (Caco-2 [14]): 45%
- inhibition (Caco-2 [15]): Active
- inhibition (Caco-2 [16]): Active
- inhibition (Caco-2 [17]): Active
- Activity (HCT-116 [18]): Active
- inhibition at 1.3 µM (Caco-2 [19]): 50%
- inhibition (Caco-2 [20]): Active
- Activity (Caco-2 [21]): Dose-dependent effect
- IC50 (Caco-2 [21]; Caco-2, 48 h): 13 µM
- inhibition (Caco-2 [22]): Active
